Measurements from ChEMBL document CHEMBL1129371, “Bis tertiary amide inhibitors of the HIV-1 protease generated via protein structure-based iterative design” (J Med Chem, 1996).

What was measured:
[1] = system: Human immunodeficiency virus 1; experiment: Effective dose against inhibition of HIV-1 protease in CEM cells; assay type: functional; conditions: Human immunodeficiency virus 1, CCRF-CEM; read-out: ED50 (the source's name)
Method in brief: (§1)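 HIV-1-induced killing of CEM-SS cells; cell viability read by MTT tetrazolium metabolism. ED50 = concentration giving 50% inhibition of HIV-1-induced cell death. Run at Southern Research Institute.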

[2] = target: T1, Human immunodeficiency virus type 1 protease (Human immunodeficiency virus 1, UniProt Q72874); experiment: Binding affinity against HIV-1 protease
[3] = target: T1, Human immunodeficiency virus type 1 protease; experiment: Compound was tested for binding affinity against HIV protease
[4] = system: CCRF-CEM; experiment: Antiviral activity againsy HIV-1 in CEM cells; assay type: functional; conditions: Homo sapiens, read-out: ED50 (the source's name); method in brief: as §1
[5] = Toxic concentration at which 50% of CEM-SS cells were viable (uninfected with virus) as determined by metabolism of MTT in(uM).; assay type: toxicity, cell-based; conditions: human, read-out: TC50 (the source's name)
Method in brief: (§2)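 Uninfected CEM-SS cells; viability read by MTT metabolism. TC50 = concentration giving 50% reduction in number of viable cells; reported in μM.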

[6] = Maximal concentration in monkey plasma after 25 mg/kg oral dose; assay type: ADME, organism-based; parameters: dose 25 mg/kg, route oral; conditions: simiiformes
[7] = Pharmacokinetic parameter half life determined after oral administration of 15 mg/kg to dog; assay type: ADME, organism-based, Canis lupus familiaris; parameters: dose 15 mg/kg, route oral; conditions: in vivo
[8] = Pharmacokinetic parameter Cmax determined after oral administration of 15 mg/kg to dog; conditions: in vivo
[9] = Pharmacokinetic parameter Cmax determined after intravenous administration of 50 mg/kg to rat; assay type: ADME, organism-based; parameters: dose 50 mg/kg, route intravenous; conditions: in vivo
[10] = Pharmacokinetic parameter Cmax determined after oral administration of 50 mg/kg to rat; assay type: ADME, organism-based; parameters: dose 50 mg/kg, route oral; conditions: in vivo
[11] = Pharmacokinetic parameter half life determined after intravenous administration of 50 mg/kg to rat; assay type: ADME, organism-based; parameters: dose 50 mg/kg, route intravenous; conditions: in vivo
[12] = Fraction of compound bio available orally in rat at dosage 50(mg/kg) by po administration; assay type: ADME, organism-based; conditions: in vivo
[13] = Pharmacokinetic parameter Cmax determined after intravenous administration of 60 mg/kg to rat; assay type: ADME, organism-based; parameters: dose 60 mg/kg, route intravenous; conditions: in vivo
[14] = system: Rattus norvegicus; experiment: Fraction of compound bio available orally in rat at dosage 50(mg/kg) by po administration.; conditions: in vivo
[15] = Pharmacokinetic parameter half life determined after intravenous administration of 60 mg/kg to rat; assay type: ADME, organism-based; parameters: dose 60 mg/kg, route intravenous; conditions: in vivo
[16] = Fraction of compound bio available orally in monkey at dosage 25(mg/kg) by po administration.; conditions: primates, in vivo
[17] = Fraction of compound bio available orally in dog at dosage 30(mg/kg) by po administration.; assay type: ADME, organism-based, Canis lupus familiaris; conditions: in vivo
[18] = Pharmacokinetic parameter Cmax determined after peroral administration of 50 mg/kg to rat; assay type: ADME, organism-based; parameters: dose 50 mg/kg, route oral; conditions: in vivo, po
[19] = Pharmacokinetic parameter Cmax determined after oral administration of 30 mg/kg abd antacid (CaCO3 dosed orally 10 min prior to and 60 min postdosing) to dog; conditions: in vivo
[20] = Pharmacokinetic parameter half life determined after peroral administration of 30 mg/kg abd antacid (CaCO3 dosed orally 10 min prior to and 60 min postdosing) to dog; conditions: in vivo, po
[21] = Pharmacokinetic parameter half life determined after intravenous administration of 15 mg/kg to dog; assay type: ADME, organism-based, Canis lupus familiaris; parameters: dose 15 mg/kg, route intravenous; conditions: in vivo
[22] = Fraction of compound bio available orally in dog at dosage 15(mg/kg) by po administration.; assay type: ADME, organism-based, Canis lupus familiaris; conditions: in vivo
[23] = Pharmacokinetic parameter half life determined after peroral administration of 25 mg/kg to monkey; assay type: ADME, organism-based; parameters: dose 25 mg/kg, route oral; conditions: simiiformes, in vivo, po
[24] = Oral bioavailability in rat (dose 50 mg/kg); assay type: ADME, organism-based; conditions: in vivo
[25] = Pharmacokinetic parameter Cmax determined after oral administration of 30 mg/kg to dog; conditions: in vivo
[26] = Pharmacokinetic parameter Cmax determined after peroral administration of 25 mg/kg to monkey; assay type: ADME, organism-based; parameters: dose 25 mg/kg, route oral; conditions: simiiformes, in vivo, po
[27] = Pharmacokinetic parameter Cmax determined after intravenous administration of 25 mg/kg to monkey; assay type: ADME, organism-based; parameters: dose 25 mg/kg, route intravenous; conditions: simiiformes, in vivo
[28] = Pharmacokinetic parameter half life determined after intravenous administration of 25 mg/kg to monkey; assay type: ADME, organism-based; parameters: dose 25 mg/kg, route intravenous; conditions: simiiformes, in vivo
[29] = Toxic concentration at which 50% of CEM-SS cells were viable (uninfected with virus) as determined by metabolism of MTT; assay type: toxicity, cell-based; conditions: human, read-out: TC50 (the source's name); method in brief: as §2

Which EC50 [1] does the source give for `CCC1(N(CCO)C(=O)c2ccccc2CCC(O)Cc2ccc(C)cc2C(=O)N(CCO)C(C)(C)C2CCOCC2)CCCC1` (stereo not drawn) here?
Its EC50 is 1110 nM.

And the Ki [2]?
Its Ki is 35 nM.

Which EC50 [1] does the source give for `CCN(C(=O)c1ccccc1CC(O)CCc1ccccc1C(=O)N(CCO)C1(CC)CCCC1)C(C)(C)c1ccccc1` (stereo not drawn) here?
The EC50 was 1700 nM.

What about the Ki [2] of the same molecule?
Its Ki is 51 nM.

What does the source list for `CCC1(N(CCO)C(=O)c2ccccc2CCC(O)Cc2ccc(C)cc2C(=O)N(CC2COC(C)(C)OC2)C(C)(C)c2ccccc2)CCCC1` (stereo not drawn)?
Ki [3]: 4 nM; EC50 [4]: 590 nM

With `CC(C)(C)NC(=O)c1ccccc1CCC(O)Cc1ccccc1C(=O)NC(C)(C)C` (stereo not drawn) as the molecule, how does the Ki [2] read?
Its Ki is 20000 nM.

Which CC50 [5] does the source give for `CC(C)(C)N(CCO)C(=O)c1ccccc1CCC(O)Cc1ccccc1C(=O)N(CCO)C(C)(C)C` (stereo not drawn) here?
Its CC50 is greater than 150000 nM.

What about the EC50 [1] of the same molecule?
Its EC50 is 36000 nM.

Which EC50 [1] does the source give for `Cc1ccc(CC(O)CCc2ccccc2C(=O)N(CCO)C(C)(C)c2ccccc2)c(C(=O)N(CCO)C(C)(C)c2ccccc2)c1` (stereo not drawn) here?
Its EC50 is 810 nM.

What about the Cmax [6] of the same molecule?
Its Cmax is 860 ng/mL.

What about the half-life [7] of the same molecule?
The half-life was 2.07 h.

And the Cmax [8]?
The Cmax was 390 ng/mL.

What about the Ki [2] of the same molecule?
The Ki was 18 nM.

What about the Cmax [9] of the same molecule?
The Cmax was 88900 ng/mL.

And the Cmax [10]?
The Cmax was 1200 ng/mL.

What about the half-life [11] of the same molecule?
The half-life was 0.5 h.

And the bioavailability [12]?
Its bioavailability is 34%.

For `CCC1(N(CCO)C(=O)c2ccccc2CCC(O)Cc2ccc(C)cc2C(=O)N(CCO)C2(c3ccccc3)CCCC2)CCCC1` (stereo not drawn), which EC50 [1] is on record?
The EC50 was 790 nM.

And the Ki [2]?
The Ki was 0.4 nM.

Which CC50 [5] does the source give for `CC(C)(C)N(CCO)C(=O)c1ccccc1CCC(O)Cc1ccccc1C(=O)N(CCO)C(C)(C)c1ccccc1` (stereo not drawn) here?
The CC50 was greater than 150000 nM.

And the EC50 [1]?
The EC50 was 3400 nM.

What about the Ki [2] of the same molecule?
Its Ki is 90 nM.

For `CCC1(N(CCO)C(=O)c2ccccc2CCC(O)Cc2ccc(C)cc2C(=O)N(CCO)C(C)(C)c2ccc(OCc3cccnc3)cc2)CCCC1` (stereo not drawn), which EC50 [1] is on record?
The EC50 was 650 nM.

And the Ki [2]?
The Ki was 2 nM.

And the Cmax [13]?
The Cmax was 87200 ng/mL.

What about the Cmax [10] of the same molecule?
The Cmax was 860 ng/mL.

What about the bioavailability [14] of the same molecule?
The bioavailability was 5%.

What about the half-life [15] of the same molecule?
The half-life was 1 h.

Which bioavailability [16] does the source give for `CCC1(N(CCO)C(=O)c2ccccc2CCC(O)Cc2ccc(C)cc2C(=O)N(CCO)C(C)(C)c2ccccc2)CCCC1` (stereo not drawn) here?
Its bioavailability is 32%.

And the bioavailability [17]?
Its bioavailability is 33%.

What about the CC50 [5] of the same molecule?
Its CC50 is 103000 nM.

What about the EC50 [1] of the same molecule?
The EC50 was 780 nM.

What about the Cmax [18] of the same molecule?
The Cmax was 2780 ng/mL.

And the Cmax [19]?
Its Cmax is 3260 ng/mL.

What about the half-life [20] of the same molecule?
The half-life was 0.52 h.

And the half-life [21]?
Its half-life is 0.24 h.

And the bioavailability [22]?
The bioavailability was 3%.

What about the half-life [23] of the same molecule?
The half-life was 1.07 h.

What about the Ki [2] of the same molecule?
Its Ki is 8 nM.

And the bioavailability [24]?
The bioavailability was 39%.

And the Cmax [25]?
The Cmax was 690 ng/mL.

And the Cmax [9]?
Its Cmax is 88400 ng/mL.

What about the Cmax [26] of the same molecule?
The Cmax was 1910 ng/mL.

What about the Cmax [27] of the same molecule?
Its Cmax is 18300 ng/mL.

What about the half-life [11] of the same molecule?
Its half-life is 1.3 h.

And the half-life [28]?
Its half-life is 1.08 h.

With `Cc1ccc(CC(O)CCc2ccccc2C(=O)N(CCO)C(C)(C)C)c(C(=O)N(CCO)C(C)(C)c2ccccc2)c1` (stereo not drawn) as the molecule, how does the EC50 [1] read?
The EC50 was 4200 nM.

And the Ki [2]?
Its Ki is 63 nM.

With `CC(C)(C)NC(=O)c1ccccc1C[C@@H](O)[C@H](Cc1ccccc1)NC(=O)[C@H](CC(N)=O)NC(=O)c1cnc2ccccc2c1` as the molecule, how does the EC50 [1] read?
The EC50 was 20 nM.

What about the CC50 [29] of the same molecule?
The CC50 was 122000 nM.

For `CC(C)(C)N(CCO)C(=O)c1ccccc1CCC(O)Cc1ccccc1C(=O)N(CCO)C(C)(C)c1ccc2ccccc2c1` (stereo not drawn), which EC50 [1] is on record?
Its EC50 is 7200 nM.

And the Ki [2]?
Its Ki is 145 nM.
